# Screens: PubChem BioAssay, several laboratories
# The full list was thinned out, with hits kept by preference.
# Hep lipid drop = hepatic lipid droplet formation modulation | AID 1656 | inhibition, % at 6.5 µM | 240,000 tested, 0.4% active | AML12 mouse hepatocytes, oleate lipid droplets, BODIPY imaging;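 active = lipid droplet intensity inhibited by at least 50%, with more than 500 cells counted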
#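 Test system: AML12 hepatocytes (mouse); reagent: oleate loading, 100 µM; dosing: one dose, 6.5 µM compound; incubation: overnight exposure; signal: fluorescence imaging, 20x objective, two fields per well; read-out basis: % inhibition of corrected integrated BODIPY droplet signal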
# DTT redox prof = compounds producing H2O2 with reducing agent – biochemical, NIH compound library profiling, artefact control for MLSCN library redox annotation, primary screen | DTT-dependent redox cycling H2O2, phenol red/HRP absorbance; 100% = 100 µM peroxide control, 0% = buffer | activation, % at 10 µM | 200,000 tested, 0.03% active | AID 878;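 active = activation of at least 50% relative to the plate's high and low controls in the primary single-dose screen; inactive = activation below 50%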;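 also: compound incubated with DTT at 0.8 mM final as the reducing agent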
# MPTP inh = inhibitors of mitochondrial permeability transition pore | isolated mouse mitochondria, Ca2+ swelling absorbance, 30 min | inhibition, % at 10 µM | 360,000 tested, 1.4% active;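 active = inhibition of 50% or more, scaled per plate between neutral and stimulator controls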
# L major viab = reduces viability of Leishmania major promastigotes; 200,000 tested, 9% active; inhibition, % at 10 µM; resazurin fluorescence viability; in the data active = inhibition above about 50%;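 also: promastigotes grown with compound for 44 hours at 28 °C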
# T cruzi inh = blocks replication of Trypanosoma cruzi; T. cruzi beta-gal in NIH3T3, luminescence, 90 h; inhibition, % (test concentration not listed); 300,000 tested, 1.4% active; AID 1885;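 active = mean inhibition across valid replicates above about 55%, limit read from the data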;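 also: signal also drops with host cell toxicity which is not excluded here; higher percent means less beta-gal luminescence so fewer parasites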
#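 Material: NIH/3T3 host cells with β-galactosidase reporter T. cruzi; Input: 5,000 host fibroblasts per well; Medium: DMEM, 2% fetal bovine serum; Compound: 50 nL DMSO compound solution per well; Schedule: 3 h host attachment, then at least 90 h co-culture; Detection: luminescent β-galactosidase signal after 60 min lysis.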
# Hits are given with their value; n = inactive; x = no result shown.
SMILES,Hep lipid drop,DTT redox prof,MPTP inh,L major viab,T cruzi inh
CCOC(=O)C1(Cc2cccc(OC)c2)CCN(C/C=C/c2ccccc2)CC1,n,n,n,80,n
COc1cccc2sc(Nc3nc4ccc(NC(C)=O)cc4s3)nc12,n,n,n,85.4,n
Cc1ccccc1NC(=O)OCc1cccnc1Oc1ccc(Cl)cc1,n,n,n,n,n
CCc1cc2c(SCc3nc4sc(C(C)=O)c(C)c4c(=O)[nH]3)ncnc2s1,n,x,n,x,n
CC1=C(C(=O)Nc2nc3ccccc3s2)C(c2ccco2)C(C#N)=C(SCC(=O)NC2CCCCC2)N1 (configuration not stated),n,n,n,73.0,n
Cc1cc(C)n(C(=O)CNC(=O)c2ccc(Cl)cc2Cl)n1,n,x,n,x,n
CCn1c(N)[n+](CC(=O)Nc2ccc(SC(F)F)cc2)c2ccccc21,n,x,n,x,n
CNC(=O)COC(=O)c1ccccc1Nc1ccccc1,n,n,n,n,n
CCc1cccc(CN2CCC(CNC(=O)Nc3ccc(Cl)cc3)CC2)c1,n,n,n,n,57
Cc1cccc(Cn2c(O)c(N=NC(=S)Nc3ccccc3F)c3ccccc32)c1,n,n,n,96.7,60.2
CN1C(=S)SC(C)(C)C1N(O)C(=O)Nc1ccc(Cl)cc1 (configuration not stated),n,n,n,n,n
CCc1ccc(C(=O)COC(=O)c2cccnc2Cl)cc1,n,n,n,n,n
COc1cccc(N2CCN(CC(=O)Nc3ccc(S(=O)(=O)N4CCCCCC4)cc3)CC2)c1,x,x,n,x,x
O=S1(=O)C=C(Sc2nc3ccccc3s2)c2ccccc21,n,n,x,100,69
O=C(CN1C(=O)NC(c2ccccc2)(c2ccccc2)C1=O)NCCNCCO,x,x,n,x,n
CN(c1ccccc1)S(=O)(=O)c1cccc(C(=O)Nc2nn[nH]n2)c1,n,x,n,x,n
COCC(C)n1c(C)cc(C(=O)COC(=O)CN=C2NS(=O)(=O)c3ccccc32)c1C (configuration not stated),n,n,n,n,n
CCc1ccccc1NC(=S)N(Cc1ccco1)C(C)c1cccs1 (configuration not stated),n,n,n,n,n
Cc1cccc(NC(=S)N=Nc2c(O)n(CN3CCOCC3)c3ccccc23)c1C,n,n,n,96.1,n
O=[N+]([O-])c1nn(-c2ccc3c(c2)OCCO3)n(O)c1=NCCCO,x,n,n,72,77
COc1ccc(C2NC(=S)NC3=C2CCc2cc(OC)ccc23)cc1 (configuration not stated),x,n,n,62.5,n
CC1CC(C)CN(CCCCOc2ccc([N+](=O)[O-])cc2)C1 (configuration not stated),n,n,n,95,n
Cc1ccc(CNC(=O)COc2ccccc2-c2ccccc2)cc1,n,n,n,70,n
CCC(=O)N1CCc2cc(S(=O)(=O)CCC(=O)Nc3ccc(OC)cc3)ccc21,n,x,n,x,n
CC1CCC(=O)N(CCSc2ccccc2)CC1 (configuration not stated),n,x,n,x,n
SMILES,Hep lipid drop,DTT redox prof,MPTP inh,L major viab,T cruzi inh
COc1ccccc1N1CCN(C(=O)CN(C)S(=O)(=O)c2ccc(C)cc2)CC1,x,x,n,x,x
COc1cc(/C=C/C(=O)c2c(O)cc(C)oc2=O)cc(OC)c1O,x,n,n,97.1,n
CCCS(=O)(=O)c1nc(S(=O)(=O)c2ccc(C)cc2)c(NCc2ccc3c(c2)OCO3)s1,n,n,n,62,n
COC(=O)c1ccc(C(NC(=O)c2cccnc2)NC(=O)c2cccnc2)cc1,n,n,n,n,n
CCC(C)c1ccc(NC(=S)NC2CCN(Cc3ccccc3)CC2)cc1 (configuration not stated),n,n,n,87,n
COc1ccc(/C=C/C(=O)NCC2COc3ccccc3O2)cc1OC (configuration not stated),n,n,n,n,n
CN1/C(=C\C=Nc2ccc3ccccc3c2)C(C)(C)c2ccccc21,x,n,n,88.2,x
Cc1c2c(n3c(nc4ccccc43)c1C#N)N(CCN(C)C)CC2,n,n,n,n,70.2
c1ccc2c(-c3[nH]ncc3CNCCCn3ncc4ccccc43)cccc2c1,n,n,n,77.2,n
CC(=O)Nc1ccc(S(=O)(=O)NCC(=O)N2CCN(S(=O)(=O)c3cccs3)CC2)cc1,x,x,n,x,x
OCCN1CCN(CCSc2ccccc2)CC1,x,n,n,56.2,n
CCN1CCN(c2ccc(S(=O)(=O)N3CCOCC3)cc2NC(=O)c2ccc(Cl)s2)CC1,x,x,n,x,69
Cc1[nH]c2ccc(F)cc2c1CCN(Cc1cccnc1)C(=S)Nc1ccccc1,n,n,n,100,60
Cc1cccc(-n2nc(C(=O)c3ccco3)cc(-c3nc4ccccc4[nH]3)c2=N)c1,n,n,n,100,n
Cc1cc(NCCCN2CCOCC2)n2ncc(-c3ccc(Cl)cc3)c2n1,x,n,n,99,n
O=C(COC(=O)c1nc(Cl)ccc1Cl)NCc1ccc(Cl)cc1,x,x,n,x,x
Oc1ccc(Cl)c2cccnc12,x,x,n,x,x
CN(Cc1ccccc1)C(=O)c1cccc(NC(=O)Cc2ccc(NC(=O)C3CCCN(C(=O)C4CCCCC4)C3)cc2)c1 (configuration not stated),x,x,n,x,x
CCCCN1C(=N)N([C@@H](CCC)CN2CCC[C@H]2CN2C(N)=NC[C@H]2CC(C)C)C[C@H]1Cc1ccccc1,x,x,n,x,x
COc1ccc(S(=O)(=O)N[C@@H](C)C(=O)OCC(=O)Nc2cc3oc4ccccc4c3cc2OC)cc1,n,n,n,n,n
CS(=O)(=O)N1CCC(Oc2ccccc2C(=O)NCCCc2cccnc2)CC1,n,n,n,n,n
N=c1c2c(-c3ccccc3)c(-c3ccccc3)n(Cc3ccco3)c2ncn1CCN1CCOCC1,x,n,n,99.7,67.1
Cc1ccc2sc(N(CCCN(C)C)C(=O)c3nc4ccccc4s3)nc2c1C,n,n,n,n,n
CCOC(=O)c1nc2cc3n(c(CC(C)C)c-2c1C)CC(C)=C3C,n,n,n,64.1,n
Clc1ccc(-n2ncc3c(NCc4cccs4)ncnc32)cc1,x,n,n,n,n
Cc1ccc(C(=O)NCc2ccc3c(c2)OCO3)o1,n,x,n,x,n
CCOc1cc(CNCCO)c(Cl)cc1OCC(=O)NCCc1ccccc1,x,n,n,91,n
